High-throughput results from PubChem BioAssay.
TAAR1 antag: human TAAR1 antagonism. inhibition, % at 3 µM. actives 1.5% (n = 360,000). Q96RJ0. CHO RD-HGA16 TAAR1, Fluo-8 calcium fluorescence, antagonist;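 active means inhibition above a per-plate cutoff, the mean inhibition of test compounds on that plate plus 3 SD, cut at about 49% in these data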;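 further: 0% = DMSO plus EC80 beta-PEA response and 100% = DMSO alone without agonist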
Target sequence (Q96RJ0 whole entry, looked up): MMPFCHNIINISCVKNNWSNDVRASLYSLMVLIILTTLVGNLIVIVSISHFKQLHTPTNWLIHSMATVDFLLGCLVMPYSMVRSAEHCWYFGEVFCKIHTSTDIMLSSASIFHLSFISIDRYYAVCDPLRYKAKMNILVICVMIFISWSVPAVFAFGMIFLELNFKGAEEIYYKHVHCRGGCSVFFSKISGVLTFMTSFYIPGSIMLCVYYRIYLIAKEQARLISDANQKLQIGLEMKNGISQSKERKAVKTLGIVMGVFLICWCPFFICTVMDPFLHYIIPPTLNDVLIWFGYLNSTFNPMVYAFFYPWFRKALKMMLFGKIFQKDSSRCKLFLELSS
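Test system: hTAAR1-expressing CHO RD-HGA16 cells, Gα16-coupled; Probe or stimulus: EC80 β-phenethylamine stimulus; Compound dosing: single nominal final test compound concentration of 3 µM; Timing: 140 s kinetic read after compound, 140 s after agonist; Signal: Fluo-8 calcium-sensitive fluorescence; Measure: % inhibition of agonist calcium response; Controls: DMSO and EC80 PEA controls.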
Rce1 inhib: blocks yeast Ras-converting enzyme; Q03530; yeast membranes, quenched prenylated peptide cleavage fluorescence; calls only; actives 0.27% (n = 290,000);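 active means fall in fluorescence gain of 50% or more versus controls, with final raw signal at or below 3038400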;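 further: plate controls were neutral control wells for no effect and wells lacking membranes for full effect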
VLA-4 inh: inhibition in a human VLA-4 binding assay | P13612 | inhibition, % (about 7 µM as worked out from the volumes in the protocol) | actives 0.2% (n = 330,000) | VLA-4 expressing cells, ligand binding flow cytometry; in the data active means inhibition above about 50%
TAAR1 ag: human TAAR1 agonism; Q96RJ0; CHO RD-HGA16 TAAR1, Fluo-8 calcium fluorescence; vehicle wells 0%, saturating PEA agonist 100%; activation, % at 3 µM; actives 0.99% (n = 360,000);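 active means activation above the mean activation of all test compounds in the run plus 3 SD, cut at about 38% in these data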
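Test system: RD-HGA16 (CHO) cells co-expressing Gα16 and hTAAR1; dosing: one-point dosing at 3 µM (nominal); timing: 17-24 h seeding, 75 min 37 °C dye, 30 min RT; signal: kinetic Fluo-8 calcium fluorescence; read-out basis: % activation relative to PEA EC100 response; controls: DMSO and PEA EC100; replicates: n 1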
Platelet DG rel: modulates dense granule release in human platelets; human platelet-rich plasma, SFLLRN dense granule ATP release, luminescence; inhibition, %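 (compounds screened at 7.5 µM in platelet-rich plasma)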; actives 0.22% (n = 300,000);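 active means mean replicate score, as percent of positive control, at or above 50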
VLA-4 allo CP: human VLA-4 allosteric modulation in cherry picked compounds; actives 2% (n = 1,300); U937 cells, HUTS-21 LIBS mAb binding, flow cytometry; LDV ligand present at threefold Kd; shares compounds with VLA-4 inh; inhibition, % at 6.7 µM; AID 2813; in the data active means inhibition above about 40%;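 further: 0% = ligand without compound and 100% = no ligand background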
* hit, by the source's call; i = inactive; · = no result given; + = active, no number. Most compounds without a hit are left out; they make up all but 2.6% or so of the library.

SMILES	TAAR1 antag	Rce1 inhib	VLA-4 inh	TAAR1 ag	Platelet DG rel	VLA-4 allo CP
CC1=C(C(=O)Nc2ccc(F)cc2)C(c2cccc(C)c2)n2nc(CCCO)nc2N1 (centres undefined)	-5.9	i	51.3*	0.3	-2.0	-3.9
N#Cc1c2c(c(-n3cnc4ccccc43)n3c1nc1ccccc13)CCC2	11.5	i	93.7*	0.3	-4.5	-0.1
COc1ccc(N(C(=O)c2cnccn2)C(C(=O)NCc2ccccc2)c2ccc(O)cc2)cc1 (centres undefined)	-15.4	i	-35.8	0.1	5.9	·
COc1ccc(C(=O)/C=C/C(=O)N(CC(=O)NC2CCCCC2)Cc2cccs2)c(O)c1	33.1	·	63.2*	35.9	23.4	28.5
CCN(CC(=O)NCc1cccs1)C(=O)CCC(=O)c1ccc(C)cc1	-7.1	i	3.4	-1.4	-1.3	·
FC(F)(F)c1ccc(Cl)c(Nc2nnc(-c3ccncc3)s2)c1	-3.5	·	·	3.9	·	·
Nc1nnc(SCC(=O)Nc2ccc(N3CCOCC3)cc2)s1	1.1	i	-5.8	0.4	1.3	·
CCc1nn2c(N3CCOCC3)cc(C)nc2c1-c1ccccc1	1.9	i	45.1	2.9	-3.0	12.7
COc1ccccc1Nc1ccc(NS(=O)(=O)c2ccc(C(C)=O)cc2)cc1	45.6	i	-2.3	17.6	2.0	·
COc1cc(CCCN2C(=O)C(=O)NC[C@@H]2c2ccccc2)cc(OC)c1OC	6.2	i	52.3*	9.2	-2.5	4.7
COc1ccc(Cl)cc1NC(=O)COC(=O)c1ccc(Cl)nc1	-9.9	·	-4.4	2.8	·	·
COc1cc(SC)ccc1C(=O)Nc1ncc(Cl)cc1Cl	-3.8	i	54.8*	0.7	-15.9	7.0
O=C(Nc1cccc(-c2cscn2)c1)C1CCN(Cc2ccccn2)CC1	-6.0	i	·	-0.5	-1.7	·
CN(C)c1ccc(C(=O)C=Cc2ccc([N+](=O)[O-])cc2)cc1	1.9	·	·	-0.1	·	·
CCCN(CC(=O)Nc1ccccc1C)C(=O)C1CCCN(C(=O)c2ccc(Cl)cc2)C1 (centres undefined)	-21.9	·	50.3*	24.0	·	1.3
CCCc1nc2cc(CC(=O)OC)ccc2o1	-0.6	i	71.7*	-0.7	-15.3	2.4
CCCCC(=O)OCC(=O)c1[nH]c(C)c(C(=O)OCC)c1C	-10.6	i	-15.4	2.8	7.2	2.4
Cc1nn(C)c(C)c1CNC(=O)Nc1ccc2c(c1)OCO2	-11.8	i	124.7*	1.2	10.2	2.4
CC(C)[C@H](NS(=O)(=O)c1ccc(Cl)cc1)C(=O)OCC(=O)NCCN1C(=O)CSC1=O	-6.9	i	0.5	2.7	-5.2	·
O=C1Nc2ccccc2O/C1=C\c1c(F)cccc1Cl	-37.6	i	48.8	4.1	3.0	-18.3
O=C(NCC(c1ccco1)N1CCCCC1)c1ccc(S(=O)(=O)Nc2ccccc2)cc1 (centres undefined)	-15.8	i	-4.9	15.3	-21.1	·
Cc1cc(=O)oc2c3c(cc(OCC(=O)N[C@@H](Cc4ccccc4)C(=O)O)c12)OC(C)(C)CC3	-70.5	i	50.2*	0.8	-1.6	6.1
CN(C)CCN(C(=O)C1=COCCO1)c1nc2ccc(F)cc2s1	-11.3	i	11.7	1.2	-1.3	·
Cc1cc2cc3c(cc2nc1SCC(=O)N1c2ccccc2CC1C)OCO3 (centres undefined)	1.4	i	-0.1	9.4	5.1	·
COC(=O)c1ccccc1NC(=O)COc1ccccc1	3.7	i	9.3	22.8	-4.1	·
SMILES	TAAR1 antag	Rce1 inhib	VLA-4 inh	TAAR1 ag	Platelet DG rel	VLA-4 allo CP
CC1(C)CC(N2CCCC2)=CC(=[N+]2CCCCC2)C1	1.2	i	50.0*	0.8	-14.4	-8.6
COC(=O)Cc1ccc(NC(=O)c2ccc(C)c(C)c2)cc1	10.8	i	60.1*	4.7	0.4	10.9
CCCCC[C@@H]1C=C(C(=O)O)[C@H](c2ccc3c(c2)OCO3)N1S(=O)(=O)c1ccc(C)cc1	13.1	·	-2.5	-0.5	·	7.3
O=C1CC(c2ccccc2)CC2=C1C1(CCCC1)N=C(Nc1nc3ccccc3o1)N2 (centres undefined)	1.1	·	·	2.8	·	·
Cc1nc(S(=O)(=O)c2ccc(Cl)cc2)c(N(C)C)o1	-11.3	i	-0.2	1.5	1.5	·
O=C(COC(=O)c1ccc(OC(F)F)cc1)NCc1cccs1	-12.0	·	2.8	-2.2	·	·
Cc1ccccc1CNC(=O)CCC(=O)N1CCOc2ccc(Cl)cc21	-16.2	i	-2.7	-0.6	-3.9	·
